For 3 molecules, IC50 results are on record in ChEMBL document CHEMBL1221279, “Synthesis, biological evaluation, and structure-activity relationship study of novel cytotoxic aza-caffeic acid derivatives” (Bioorg Med Chem, 2010).

Tested on in the first assay: not listed separately
In words: Cytotoxicity against human ECA109 cells after 72 hrs by MTT assay. It counts as functional, cell-based. The note with it: ECa-109, 72 h. In outline:
(§1)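 Cells grown in MEM with 10% fetal calf serum, penicillin and streptomycin at 37 °C, 5% CO2. Exponentially growing cells seeded in quadruplicate at 5 × 10³ per well and left 24 h before compounds (DMSO stocks) were added. After 72 h exposure, MTT added for 4 h at 37 °C, formazan dissolved in DMSO, read at 570 nm. IC50 read graphically from dose–response curves.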
Broadly, the IC50 is the concentration that gives 50% inhibition. Low values mean inhibition by little substance, high ones a need for much substance. Molecule `O=C(/C=C/c1ccccc1)NNC(=O)c1ccccc1O` came in with an IC50 of 41.4 µM.
`O=C(/C=C/c1ccc(O)c(O)c1)N1CCN(Cc2ccc(Cl)c(Cl)c2)CC1`: the IC50 was > 200 µM.
The same measure, in the same setting: as for `O=C(/C=C/C(=O)N1CCN(Cc2ccc(Cl)c(Cl)c2)CC1)c1ccccc1`, the figure is 103 µM.

A further assay has as its system KB. In words: Cytotoxicity against human KB cells after 72 hrs by MTT assay. It counts as functional, cell-based.
Conditions: not given
The method, boiled down:
as §1
In general terms: Tetrazolium assays rely on reduction of a dye to a coloured formazan, in cell work by metabolically active cells.
Molecule `O=C(/C=C/c1ccccc1)NNC(=O)c1ccccc1O` gave an IC50 of 20.1 µM.
Consider `O=C(/C=C/c1ccc(O)c(O)c1)N1CCN(Cc2ccc(Cl)c(Cl)c2)CC1`, for which the IC50 was > 200 µM.
Take `O=C(/C=C/C(=O)N1CCN(Cc2ccc(Cl)c(Cl)c2)CC1)c1ccccc1`: the midpoint of inhibition, the IC50, lay at 103 µM.

In another assay the test system is PC-3. In words: Cytotoxicity against human PC3 cells after 72 hrs by MTT assay. It counts as functional, cell-based. The settings on record: PC-3, 72 h. In outline:
as §1
With `O=C(/C=C/c1ccccc1)NNC(=O)c1ccccc1O`, half-maximal inhibition (IC50) was put at 40.9 µM.
As to `O=C(/C=C/c1ccc(O)c(O)c1)N1CCN(Cc2ccc(Cl)c(Cl)c2)CC1`, the IC50 is > 200 µM.
As to `O=C(/C=C/C(=O)N1CCN(Cc2ccc(Cl)c(Cl)c2)CC1)c1ccccc1`, the IC50 is > 200 µM.

Tested on in the next assay: not listed separately
In words: Cytotoxicity against human LS 174T cells after 72 hrs by MTT assay. It counts as functional, cell-based. The note with it: LS174T. The method, boiled down: as §1
The molecule `O=C(/C=C/c1ccccc1)NNC(=O)c1ccccc1O` yielded an IC50 of 20.1 µM.
`O=C(/C=C/c1ccc(O)c(O)c1)N1CCN(Cc2ccc(Cl)c(Cl)c2)CC1` yielded an IC50 of 50.4 µM.
As to `O=C(/C=C/C(=O)N1CCN(Cc2ccc(Cl)c(Cl)c2)CC1)c1ccccc1`, it took 67.2 µM to reach half-maximal inhibition (IC50).

Tested on in another assay: not listed separately
Put plainly: Cytotoxicity against human Bel7404 cells after 72 hrs by MTT assay. It counts as functional, cell-based. The note with it: BEL-7404, 72 h. The method, boiled down: as §1
Molecule `O=C(/C=C/c1ccccc1)NNC(=O)c1ccccc1O` displayed an IC50 of 21.2 µM.
Turning to `O=C(/C=C/c1ccc(O)c(O)c1)N1CCN(Cc2ccc(Cl)c(Cl)c2)CC1`, the IC50 was > 200 µM.
For the molecule `O=C(/C=C/C(=O)N1CCN(Cc2ccc(Cl)c(Cl)c2)CC1)c1ccccc1`, the concentration for half-maximal inhibition (IC50) was 67.1 µM.

Tested on in the next assay: not listed separately
Put plainly: Cytotoxicity against human HO8910 cells after 72 hrs by MTT assay. It counts as functional, cell-based. The settings on record: HO-8910, 72 h. The method, boiled down: as §1
Turning to `O=C(/C=C/c1ccccc1)NNC(=O)c1ccccc1O`, the IC50 was 190 µM.
The same measure, in the same setting: as for `O=C(/C=C/c1ccc(O)c(O)c1)N1CCN(Cc2ccc(Cl)c(Cl)c2)CC1`, the figure is > 200 µM.
For `O=C(/C=C/C(=O)N1CCN(Cc2ccc(Cl)c(Cl)c2)CC1)c1ccccc1`, the IC50 was > 200 µM.

A further assay has as its system A549. In words: Cytotoxicity against human A549 cells after 72 hrs by MTT assay. It counts as functional, cell-based. The note with it: A549, 72 h. In outline:
as §1
`O=C(/C=C/c1ccccc1)NNC(=O)c1ccccc1O` came in with an IC50 of 72.6 µM.
Still for that read-out and setting: the result for `O=C(/C=C/c1ccc(O)c(O)c1)N1CCN(Cc2ccc(Cl)c(Cl)c2)CC1` reads > 200 µM.
Same read-out and setting: the result for `O=C(/C=C/C(=O)N1CCN(Cc2ccc(Cl)c(Cl)c2)CC1)c1ccccc1` reads 139 µM.

A further assay has as its system BGC-823. In words: Cytotoxicity against human BGC823 cells after 72 hrs by MTT assay. It counts as functional, cell-based. The note with it: BGC-823, 72 h. In outline: as §1
For `O=C(/C=C/c1ccccc1)NNC(=O)c1ccccc1O`, the half-maximal inhibitory concentration (IC50) amounted to 46 µM.
With `O=C(/C=C/c1ccc(O)c(O)c1)N1CCN(Cc2ccc(Cl)c(Cl)c2)CC1`, the half-maximal inhibitory concentration (IC50) was > 200 µM.
`O=C(/C=C/C(=O)N1CCN(Cc2ccc(Cl)c(Cl)c2)CC1)c1ccccc1` registered an IC50 of 78.8 µM.

The test system of another assay is HL-60. Put plainly: Cytotoxicity against human HL60 cells after 72 hrs by MTT assay. It counts as functional, cell-based. The note with it: HL-60, 72 h. The method, boiled down: as §1
For `O=C(/C=C/c1ccccc1)NNC(=O)c1ccccc1O`, half-maximal inhibition (IC50) required 39.3 µM.
Same read-out and setting: as for `O=C(/C=C/c1ccc(O)c(O)c1)N1CCN(Cc2ccc(Cl)c(Cl)c2)CC1`, the figure is 165 µM; as for `O=C(/C=C/C(=O)N1CCN(Cc2ccc(Cl)c(Cl)c2)CC1)c1ccccc1`, 99.4 µM.

A further assay relates to CNE. In words: Cytotoxicity against human CNE cells after 72 hrs by MTT assay. It counts as functional, cell-based.
Conditions: not given
In outline:
as §1
Turning to `O=C(/C=C/c1ccccc1)NNC(=O)c1ccccc1O`, inhibition was half-maximal at 43.7 µM (IC50).
The same measure, in the same setting: as for `O=C(/C=C/c1ccc(O)c(O)c1)N1CCN(Cc2ccc(Cl)c(Cl)c2)CC1`, the figure is > 200 µM.
Turning to `O=C(/C=C/C(=O)N1CCN(Cc2ccc(Cl)c(Cl)c2)CC1)c1ccccc1`, the IC50 is > 200 µM.

The test system of the next assay is HeLa. In words: Cytotoxicity against human HeLa cells after 72 hrs by MTT assay. It counts as functional, cell-based.
Conditions: not given
In outline: as §1
`O=C(/C=C/c1ccccc1)NNC(=O)c1ccccc1O` registered an IC50 of 73.1 µM.
Still for that read-out and setting: the result for `O=C(/C=C/c1ccc(O)c(O)c1)N1CCN(Cc2ccc(Cl)c(Cl)c2)CC1` reads > 200 µM; that for `O=C(/C=C/C(=O)N1CCN(Cc2ccc(Cl)c(Cl)c2)CC1)c1ccccc1`, 84.8 µM.

In a further assay the test system is K562. Put plainly: Cytotoxicity against human K562 cells after 72 hrs by MTT assay. It counts as functional, cell-based. The note with it: K562, 72 h. The method, boiled down: as §1
Molecule `O=C(/C=C/c1ccccc1)NNC(=O)c1ccccc1O` displayed an IC50 of 0.9 µM.
The same measure, in the same setting: the result for `O=C(/C=C/c1ccc(O)c(O)c1)N1CCN(Cc2ccc(Cl)c(Cl)c2)CC1` reads > 200 µM; that for `O=C(/C=C/C(=O)N1CCN(Cc2ccc(Cl)c(Cl)c2)CC1)c1ccccc1`, > 200 µM.
